What all share (assay type): cell-based
In data set [1] the test system is SK-N-BE(2). The data set can be described thus: Cytotoxicity in human SKNBE2 cells assessed as reduction in cell viability at 0.02 to 200 uM incubated for 18 hrs by Cell Titer-Glo assay. Conditions: dose 0.02-200 µM. Put shortly: (§1)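 Cells seeded at 1.5 million per 10-cm dish. Next day they were replated at 10,000 cells/well and rested 4 h. Ligand or vehicle (water, ethanol or DMSO, by ligand) was added in dose-response format in quadruplicate. After 18 h, viability was read by CellTiter-Glo luminescence. Data are mean ± s.e.m., generally representative of 2 independent experiments. One-way ANOVA versus vehicle.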
(Cellular ATP, detected with luciferase, serves as a proxy for viable cell number.)

Data set [2] deals with PC-12. The data set can be described thus: Cytotoxicity in rat PC-12 cells assessed as reduction in cell viability at 0.02 to 200 uM incubated for 18 hrs by Cell Titer-Glo assay. Particulars: pc-12, 18 h, dose 0.02-200 µM. The method, boiled down:
as §1

In data set [3] the test system is HEK-293T. The data set can be described thus: Cytotoxicity in human HEK293T cells assessed as reduction in cell viability at 0.02 to 200 uM incubated for 18 hrs by Cell Titer-Glo assay. Particulars: dose 0.02-200 µM. The method, boiled down:
as §1

The test system of data set [4] is SKNBE2. The data set can be described thus: Modulation of Gal4-fused VP16 expressed in SKNBE(2) cells co-transfected with UAS repoter gene assessed as increase in luciferase activity at 0.02 to 200 uM incubated for 18 hrs by luciferase reporter gene assay. Particulars: Human alphaherpesvirus 2, filed as modulator, dose 0.02-200 µM. The method, boiled down: (§2)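 Cells in 10-cm dishes were transfected with Gal4-VP16 expression plasmid (2 μg) plus 5xUAS-luciferase reporter (2 μg) for 18 h. They were replated at 10,000 cells/well for 4 h, then given ligand or vehicle (water, ethanol or DMSO) in quadruplicate for 18 h. Luciferase was read with Britelite Plus. Fold change is versus vehicle-treated cells, with one-way ANOVA versus vehicle.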
A general note: Reporter assays use an easily measured gene product as a stand-in for the process of interest.

Data set [5] concerns PC-12. The data set can be described thus: Modulation of Gal4-fused VP16 expressed in PC12 cells co-transfected with UAS repoter gene assessed as increase in luciferase activity at 0.02 to 200 uM incubated for 18 hrs by luciferase reporter gene assay. Particulars: Human alphaherpesvirus 2, filed as modulator, dose 0.02-200 µM. Put shortly: as §2
The target of data set [6] is Nuclear receptor subfamily 4 group A member 2 (Homo sapiens) (UniProt P43354). The data set can be described thus: Modulation of full length human Nurr1 expressed in SKNBE(2) cells co-transfected with RXRalpha and luciferase reporter plasmid harboring NurRE response element assessed as increase in luciferase activity incubated for 18 hrs by luciferase-reporter gene assay. Particulars: SKNBE2, filed as modulator, dose 0.0002-200 µM. Put shortly:
(§3)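 SK-N-BE(2)-C cells were kept in 1:1 EMEM/F12 with 10% FBS at 37°C and 5% CO2. They were cotransfected with full-length Nurr1 (1 μg), full-length RXRα (1 μg) and 3xNBRE- or 3xNurRE-luc reporter (6 μg) for 18 h, replated at 10,000 cells/well for 4 h, and then treated with ligand or vehicle in quadruplicate for 18 h. The readout was luciferase luminescence as fold over vehicle, reported as mean ± s.e.m. (n=4) from 2 independent experiments, one-way ANOVA.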

Data set [7] shares this target. The data set can be described thus: Modulation of full length human Nurr1 expressed in SKNBE(2) cells co-transfected with RXRalpha and luciferase reporter plasmid harboring NBRE response element assessed as increase in luciferase activity incubated for 18 hrs by luciferase-reporter gene assay. Conditions: SKNBE2, filed as modulator, dose 0.0002-200 µM. The method, boiled down: as §3

Data set [8] shares this target. The data set can be described thus: Modulation of full length human Nurr1 expressed in PC12 cells co-transfected with RXRalpha and luciferase reporter plasmid harboring NurRE response element assessed as increase in luciferase activity incubated for 18 hrs by luciferase-reporter gene assay. Conditions: PC-12, filed as modulator, dose 0.0002-200 µM. The method, boiled down:
(§4)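 PC12 cells were grown at 37°C and 5% CO2 in […] medium with 15% horse serum and 2.5% FBS. They were transfected with full-length Nurr1 (1 μg) plus full-length RXRα (1 μg) and 3xNBRE- or 3xNurRE-luciferase reporter (6 μg) for 18 h, then replated at 10,000 cells/well for 4 h. Ligand or vehicle (water, ethanol or DMSO) was added in quadruplicate for 18 h. Luminescence was read as fold change over vehicle. Results are mean ± s.e.m., n=4, from 2 independent experiments, analysed by one-way ANOVA against vehicle.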

The target is the same in data set [9]. The data set can be described thus: Modulation of full length human Nurr1 expressed in PC12 cells co-transfected with RXRalpha and luciferase reporter plasmid harboring NBRE response element assessed as increase in luciferase activity incubated for 18 hrs by luciferase-reporter gene assay. Conditions: PC-12, filed as modulator, dose 0.0002-200 µM. The method, boiled down:
as §4

The target is the same in data set [10]. The data set can be described thus: Modulation of full length human Nurr1 expressed in HEK293T cells co-transfected with RXRalpha and luciferase reporter plasmid harboring NurRE response element assessed as increase in luciferase activity incubated for 18 hrs by luciferase-reporter gene assay. Conditions: filed as modulator, dose 0.0002-200 µM. The method, boiled down:
(§5)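 Full-length Nurr1 plasmid, alone (2 μg) or 1 μg plus full-length RXRα (1 μg), cotransfected with 3xNBRE- or 3xNurRE-luciferase reporter (6 μg) using Lipofectamine 2000, 18 h. Cells replated at 10,000/well for 4 h. Four ligand concentrations, or vehicle (water, ethanol or DMSO), added in quadruplicate for 18 h. Luciferase read. Fold change vs vehicle, mean ± s.e.m., one-way ANOVA vs vehicle.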

Data set [11] shares this target. The data set can be described thus: Modulation of full length human Nurr1 expressed in HEK293T cells co-transfected with RXRalpha and luciferase reporter plasmid harboring NBRE response element assessed as increase in luciferase activity incubated for 18 hrs by luciferase-reporter gene assay. Particulars: filed as modulator, dose 0.0002-200 µM. The method, boiled down:
as §5

Data set [12] has the same target. The data set can be described thus: Modulation of full length human Nurr1 expressed in SKNBE(2) cells co-transfected with luciferase reporter plasmid harboring NurRE response element assessed as increase in luciferase activity incubated for 18 hrs by luciferase-reporter gene assay. Particulars: SKNBE2, filed as modulator, dose 0.002-200 µM.
The target is the same in data set [13]. The data set can be described thus: Modulation of full length human Nurr1 expressed in SKNBE(2) cells co-transfected with luciferase reporter plasmid harboring NBRE response element assessed as increase in luciferase activity incubated for 18 hrs by luciferase-reporter gene assay. Conditions: SKNBE2, filed as modulator, dose 0.002-200 µM.
Data set [14] shares this target. The data set can be described thus: Modulation of full length human Nurr1 expressed in PC12 cells co-transfected with luciferase reporter plasmid harboring NurRE response element assessed as increase in luciferase activity incubated for 18 hrs by luciferase-reporter gene assay. Conditions: PC-12, filed as modulator, dose 0.002-200 µM. Put shortly: (§6)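 Here PC12 cells (FK-12 medium, 15% horse serum, 2.5% FBS, 37°C, 5% CO2) received full-length Nurr1 (2 μg) without RXRα, plus 3xNBRE- or 3xNurRE-luciferase reporter (6 μg), for 18 h. Cells were replated at 10,000/well for 4 h, then treated with ligand or vehicle in quadruplicate for 18 h. Luciferase luminescence was normalized to vehicle-treated cells. Results are mean ± s.e.m. (n=4) from 2 independent experiments, with one-way ANOVA against vehicle.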

Data set [15] has the same target. The data set can be described thus: Modulation of full length human Nurr1 expressed in PC12 cells co-transfected with luciferase reporter plasmid harboring NBRE response element assessed as increase in luciferase activity incubated for 18 hrs by luciferase-reporter gene assay. Particulars: PC-12, filed as modulator, dose 0.002-200 µM. Put shortly: as §6
For data set [16] the target is unchanged. The data set can be described thus: Modulation of full length human Nurr1 expressed in HEK293T cells co-transfected with luciferase reporter plasmid harboring NurRE response element assessed as increase in luciferase activity incubated for 18 hrs by luciferase-reporter gene assay. Particulars: filed as modulator, dose 0.002-200 µM. Put shortly: as §5

For data set [17] the target is unchanged. The data set can be described thus: Modulation of full length human Nurr1 expressed in HEK293T cells co-transfected with luciferase reporter plasmid harboring NBRE response element assessed as increase in luciferase activity incubated for 18 hrs by luciferase-reporter gene assay. Particulars: filed as modulator, dose 0.002-200 µM. Put shortly:
as §5

Data set [18] concerns HEK293T. The data set can be described thus: Modulation of Gal4-fused VP16 expressed in HEK293T cells co-transfected with UAS repoter gene assessed as increase in luciferase activity at 0.02 to 200 uM incubated for 18 hrs by luciferase reporter gene assay. Conditions: Human alphaherpesvirus 2, filed as modulator, dose 0.02-200 µM. The method, boiled down:
as §2

Active and inactive are the calls of the source. The calls are words filed in the database; no cut-off is given here.

Chain of Nuclear receptor subfamily 4 group A member 2 (Homo sapiens) (P43354 whole entry): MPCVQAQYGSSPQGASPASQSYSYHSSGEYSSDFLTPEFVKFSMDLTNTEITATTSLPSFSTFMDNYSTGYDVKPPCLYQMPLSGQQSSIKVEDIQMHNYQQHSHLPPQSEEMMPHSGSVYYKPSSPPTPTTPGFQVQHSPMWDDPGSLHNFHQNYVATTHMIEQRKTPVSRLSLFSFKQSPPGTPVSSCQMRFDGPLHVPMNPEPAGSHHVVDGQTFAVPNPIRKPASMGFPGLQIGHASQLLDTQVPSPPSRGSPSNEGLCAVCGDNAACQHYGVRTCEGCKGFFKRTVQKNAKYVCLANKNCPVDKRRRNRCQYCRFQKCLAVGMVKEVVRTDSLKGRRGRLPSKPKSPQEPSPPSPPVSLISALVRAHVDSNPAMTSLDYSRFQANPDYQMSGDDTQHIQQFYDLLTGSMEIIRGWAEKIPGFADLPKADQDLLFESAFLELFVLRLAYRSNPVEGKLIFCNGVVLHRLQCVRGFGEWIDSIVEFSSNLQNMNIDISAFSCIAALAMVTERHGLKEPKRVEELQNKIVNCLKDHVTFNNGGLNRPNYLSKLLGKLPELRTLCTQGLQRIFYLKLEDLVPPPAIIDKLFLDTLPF

With `COc1ccc(-c2cc3onc(-c4ccccc4)c3c(=O)n2C)cc1`, the Activity entry in data set [1] is “Non-Toxic”; in [2] it was “Non-Toxic”; in data set [3] it was “Non-Toxic”; in [6], “Dose-Dependent Effect”; in data set [7], “Dose-Dependent Effect”; in [8], “Dose-Dependent Effect”. Further, the Activity result in data set [9], in data set [10], in data set [11], in [12], in data set [13] and in [14] was “Dose-Dependent Effect” in each case. Also, the Activity entry in data set [15], in data set [16] and in data set [17] was “Dose-Dependent Effect” throughout. Besides, the outcome in data set [4], in data set [5] and in data set [18] was Active.

The values are drawn from ChEMBL document CHEMBL5030505, “Assessment of NR4A Ligands That Directly Bind and Modulate the Orphan Nuclear Receptor Nurr1” (J Med Chem, 2020).
